Calls of active or inactive are those of the source. The calls are words filed in the database; no cut-off is given here.
How the values were obtained:
[1] = target: T1, Retinoic acid receptor alpha (Homo sapiens, UniProt P10276); assay: Displacement of [11,12-3H]ARTA from RARalpha
T1 sequence (P10276 whole entry): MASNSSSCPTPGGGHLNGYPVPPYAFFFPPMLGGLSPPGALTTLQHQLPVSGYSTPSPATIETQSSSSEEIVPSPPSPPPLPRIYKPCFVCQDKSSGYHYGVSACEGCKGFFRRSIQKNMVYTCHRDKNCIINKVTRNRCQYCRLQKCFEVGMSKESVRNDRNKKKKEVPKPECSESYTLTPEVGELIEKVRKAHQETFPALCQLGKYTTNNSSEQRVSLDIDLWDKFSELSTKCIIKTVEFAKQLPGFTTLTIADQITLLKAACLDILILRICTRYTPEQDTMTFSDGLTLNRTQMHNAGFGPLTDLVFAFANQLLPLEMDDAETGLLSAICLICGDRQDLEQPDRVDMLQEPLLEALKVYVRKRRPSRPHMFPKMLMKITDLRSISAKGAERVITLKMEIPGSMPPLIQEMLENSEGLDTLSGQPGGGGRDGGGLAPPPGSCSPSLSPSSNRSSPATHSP
Method in brief: (§1)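 Recombinant S-Tag RARα, RARβ or RARγ fusion protein extracts (10-30 µg/mL total protein) in HEPES pH 7.9 binding buffer. Incubated with 1 nM [3H]all-trans-RA and 0-500 nM test compound for 3 h at 27 °C.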

[2] = target: T2, Retinoic acid receptor beta (Homo sapiens, UniProt P10826); assay: Displacement of [11,12-3H]ARTA from RARbeta; method in brief: as §1
T2 sequence (P10826 whole entry): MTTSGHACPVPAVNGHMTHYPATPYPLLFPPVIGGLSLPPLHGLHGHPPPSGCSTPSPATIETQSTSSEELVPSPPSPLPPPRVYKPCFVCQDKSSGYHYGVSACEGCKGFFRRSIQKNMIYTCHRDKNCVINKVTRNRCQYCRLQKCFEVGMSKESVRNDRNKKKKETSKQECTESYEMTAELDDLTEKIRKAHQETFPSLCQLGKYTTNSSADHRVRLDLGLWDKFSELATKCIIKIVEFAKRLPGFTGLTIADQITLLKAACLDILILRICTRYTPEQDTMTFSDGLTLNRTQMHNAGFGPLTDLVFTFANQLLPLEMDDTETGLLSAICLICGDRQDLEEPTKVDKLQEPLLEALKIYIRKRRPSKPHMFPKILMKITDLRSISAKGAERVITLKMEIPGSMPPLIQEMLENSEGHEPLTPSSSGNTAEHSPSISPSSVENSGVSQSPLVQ

[3] = Displacement of [11,12-3H]ARTA from RARgamma; set-up: species or system Homo sapiens
Method in brief: as §1, with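 “°C. Nonspecific binding measured with a 200-fold excess of unlabeled RA; IC50 from dose-response curves, at least two experiments.” for “°C.”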

[4] = Inhibition of ATRA hydroxylase in Syrian golden hamster liver microsome assessed ATRA metabolism using [11.12-3H]-ATRA; assay type: microsomes, Mesocricetus auratus
Method in brief: (§2)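 Microsomes from male Syrian golden hamster liver, or from T47D cells pretreated with 1 µM ATRA. Incubation in 0.1 M phosphate buffer pH 7.4 with NADPH, MgCl2 and BSA, inhibitor in DMSO; 3 min preincubation at 37 °C, then [11,12-3H]-ATRA for 30 min at 37 °C under oxygen. Ethyl acetate extraction, reverse-phase HPLC with radiometric detection; percent polar metabolites; IC50 from dose-response curves.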

Cytochrome P450 26A1 [5] = target: T3, Cytochrome P450 26A1 (Homo sapiens, UniProt O43174); assay: Inhibition of ATRA-induced CYP26 in human T47D cell microsome assessed as ATRA metabolism using [11.12-3H]-ATRA; assay type: functional, microsomes; method in brief: as §2
T3 sequence (O43174 whole entry): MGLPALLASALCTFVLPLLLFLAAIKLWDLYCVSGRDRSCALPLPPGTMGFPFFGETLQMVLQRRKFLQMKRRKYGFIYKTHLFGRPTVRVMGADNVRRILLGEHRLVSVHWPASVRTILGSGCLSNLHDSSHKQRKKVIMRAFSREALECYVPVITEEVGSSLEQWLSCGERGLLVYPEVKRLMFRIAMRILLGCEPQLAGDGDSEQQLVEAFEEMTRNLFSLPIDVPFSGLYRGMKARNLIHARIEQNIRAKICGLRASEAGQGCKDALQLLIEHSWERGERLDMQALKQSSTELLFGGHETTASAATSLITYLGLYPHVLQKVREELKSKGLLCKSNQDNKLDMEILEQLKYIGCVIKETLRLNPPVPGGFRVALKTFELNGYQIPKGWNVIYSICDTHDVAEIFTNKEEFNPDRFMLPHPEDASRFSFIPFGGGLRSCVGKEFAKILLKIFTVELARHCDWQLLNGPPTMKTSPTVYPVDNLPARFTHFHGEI

Cytochrome P450 26A1 [6] = target: T3, Cytochrome P450 26A1; assay: Inhibition of ATRA-induced CYP26 in human T47D cells assessed as ATRA metabolism using [11.12-3H]-ATRA; assay type: functional, cell-based
Method in brief: (§3)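 MCF-7 or T47D cells (1 × 10^6 per well) induced with 1 µM ATRA for 12-15 h, washed, then given inhibitor (0.0001-10 µM, ethanol stock) plus 0.001 µM [11,12-3H]-ATRA for 5 h. Media and cells extracted with ethyl acetate; metabolites measured by reverse-phase HPLC with radiometric detection; IC50 from dose-response curves.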

Cytochrome P450 26A1 [7] = target: T3, Cytochrome P450 26A1; assay: Inhibition of ATRA-induced CYP26 in human MCF7 cells assessed ATRA as metabolism using [11.12-3H]-ATRA; assay type: functional, cell-based; method in brief: as §3
MDA-MB-231 [8] = assay: Growth inhibition of human MDA-MB-231 cells after 6 days by MTT assay; assay type: functional, cell-based; conditions: MDA-MB-231, 144 h
MDA-MB-231 [9] = assay: Growth inhibition of human MDA-MB-231 cells up to 10 uM after 6 days by MTT assay; assay type: functional, cell-based
LNCaP [10] = assay: Growth inhibition of human LNCaP cells after 6 days by MTT assay; assay type: functional, cell-based; conditions: 144 h
Method in brief: (§4)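 LNCaP cells (1 × 10^4) on poly-L-lysine-coated wells, attached 36 h; PC-3 cells (1 × 10^4), uncoated, attached 24 h; both in RPMI 1640. Treated with a concentration range of drug for 6 days, medium changed every 3 days. MTT read-out at 540 nm; IC50 by nonlinear regression from at least two experiments.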

T47D [11] = assay: Induction of apoptosis in human T47D cells at 1 uM for 6 days by TUNEL assay; assay type: functional, cell-based
Method in brief: (§5)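 MCF-7 or T47D cells exposed to 1 µM compound for 6 days, then trypsinized, fixed in 1% paraformaldehyde and stored in 70% ethanol at -20 °C overnight. TdT/BrdUTP labeling (APO-BRDU TUNEL), fluorescein anti-BrdU plus PI/RNase stain; apoptotic cells counted by flow cytometry.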

MCF7 [12] = assay: Induction of apoptosis in human MCF7 cells at 1 uM for 6 days by TUNEL assay; assay type: functional, cell-based; method in brief: as §5
T47D [13] = assay: Growth inhibition of human T47D cells after 6 days by MTT assay; assay type: functional, cell-based; conditions: 144 h
Method in brief: (§6)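 MCF-7 (IMEM, 5% FBS) or T47D (RPMI 1640, 10% FBS) cells, 1 × 10^4 per well, adhered ~18 h, then exposed to 0.0001-10 µM drug (ethanol) for 6 days with media and drug renewed on day 4. MTT for 2 h, formazan dissolved in DMSO, A540. Triplicate wells, 2-3 experiments; IC50 by nonlinear regression.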

MCF7 [14] = assay: Growth inhibition of human MCF7 cells after 6 days by MTT assay; assay type: functional, cell-based; conditions: MCF7, 144 h; method in brief: as §6
LNCaP [15] = assay: Induction of cell differentiation in human LNCaP cells after 6 days; assay type: functional, cell-based
Method in brief: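 LNCaP cells given 1 µM compound, alone or with 1 µM ATRA, for 6 days. Lysates (50 µg) run on 10% SDS-PAGE and Western blotted with anti-cytokeratin 8/18, β-actin as control. ECL detection; band intensity by densitometry taken as the differentiation marker.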

PC-3 = assay: Growth inhibition of human PC3 cells after 6 days by MTT assay; assay type: functional, cell-based; conditions: PC-3, 144 h; method in brief: as §4
Cytochrome P450 26A1 [16] = target: T3, Cytochrome P450 26A1; assay: Inhibition of ATRA-induced CYP26 in human T47D cells assessed as ATRA metabolism using [11.12-3H]-ATRA up to 10 uM; assay type: functional, cell-based
Method in brief: (§7)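 Cells seeded at 1 × 10^6 per well and pretreated with 1 µM ATRA for 12-15 h to induce CYP26. After washing, they were incubated 5 h with inhibitor (0.0001-10 µM) plus 0.001 µM [11,12-3H]-ATRA; stocks were in 95% ethanol. […] IC50 was taken from dose-response curves.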

Cytochrome P450 26A1 [17] = target: T3, Cytochrome P450 26A1; assay: Inhibition of ATRA-induced CYP26 in human MCF7 cells assessed as ATRA metabolism using [11.12-3H]-ATRA up to 10 uM; assay type: functional, cell-based; method in brief: as §7

CC1=C(/C=C/C(C)=C/C=C/C(C)=C/C(=O)O)C(C)(C)CCC1n1cncn1 (racemic)
IC50 [1]: > 1000 nM
IC50 [2]: 1000 nM
IC50 [3]: 700 nM
IC50 [4]: 5.84 nM

COC(=O)/C=C(C)/C=C/C=C(C)/C=C/C1=C(C)C(n2ccnc2)CCC1(C)C (racemic)
IC50 (Cytochrome P450 26A1 [5]): 40 nM
IC50 (Cytochrome P450 26A1 [6]): 215 nM
IC50 [4]: 0.009 nM
Ki [4]: 46 nM
IC50 (Cytochrome P450 26A1 [7]): 200 nM
IC50 (MDA-MB-231 [8]): 7500 nM

CC1=C(/C=C/C(C)=C/C=C/C(C)=C\C(=O)n2ccnc2)C(C)(C)CCC1n1ccnc1 (racemic)
IC50 [4]: 57.5 nM

CC1=C(/C=C/C(C)=C/C=C/C(C)=C/C(=O)n2ccnc2)C(C)(C)CCC1n1ccnc1 (racemic)
Activity (MDA-MB-231 [9]): inactive
IC50 (Cytochrome P450 26A1 [5]): 5.2 nM
IC50 (LNCaP [10]): 10000 nM
Activity (T47D [11]): Active
IC50 (Cytochrome P450 26A1 [6]): 10 nM
IC50 [4]: 0.05 nM
Ki [4]: 62 nM
Activity (MCF7 [12]): Active
IC50 (T47D [13]): 9 nM
IC50 (Cytochrome P450 26A1 [7]): 24.7 nM
IC50 (MCF7 [14]): 130 nM
Activity (LNCaP [15]): Active
IC50 (PC-3): 5800 nM

COC(=O)/C=C(C)/C=C/C=C(C)/C=C/C1=C(C)[C@H](n2ccnc2)CCC1(C)C (stereo in doubt; (-)-5)
IC50 (Cytochrome P450 26A1 [5]): 680 nM
IC50 (Cytochrome P450 26A1 [6]; t47d): 6000 nM

CC1=C(/C=C/C(C)=C/C=C/C(C)=C/C(=O)Nc2ccc(O)cc2)C(C)(C)CCC1 [FENRETINIDE]
IC50 (LNCaP [10]): 7500 nM
IC50 [4]: 31800 nM
IC50 (MCF7 [14]): 150 nM
IC50 (PC-3): 3600 nM
IC50 (MDA-MB-231 [8]): 7700 nM

CC1=C(/C=C/C(C)=C/C=C/C(C)=C\C(=O)Nc2ccc(O)cc2)C(C)(C)CCC1n1ccnc1 (racemic)
IC50 [4]: 76.7 nM
Ki [4]: 0.78 nM

Clc1cccc(C(c2ccc3[nH]cnc3c2)n2ccnc2)c1 (stereo not given) [LIAROZOLE]
Activity (Cytochrome P450 26A1 [16]): Not Active
IC50 [4]: 6000 nM
Activity (Cytochrome P450 26A1 [17]): Not Active

CC1=C(/C=C/C(C)=C/C=C/C(C)=C/C(=O)Nc2ccc(O)cc2)C(C)(C)CCC1n1ccnc1 (racemic)
IC50 (LNCaP [10]): 9000 nM
IC50 (Cytochrome P450 26A1 [6]): 24 nM
IC50 [4]: 43.7 nM
Ki [4]: 0.35 nM
IC50 (T47D [13]): 570 nM
IC50 (Cytochrome P450 26A1 [7]): 56 nM
IC50 (MCF7 [14]): 610 nM
IC50 (PC-3): 1500 nM
IC50 (MDA-MB-231 [8]): 6300 nM
